Experimental findings from ChEMBL document CHEMBL1212726, “Inhibition of a viral enzyme by a small-molecule dimer disruptor” (Nat Chem Biol, 2009) are described below.

The subject of experiment [1] is Human gammaherpesvirus 8. The experiment is described as follows: Inhibition of KSHV protease at 10 uM by fluorogenic activity assay. Summed up:
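Screen: protease at 2 μM final in 25 mM potassium phosphate pH 8, 150 mM KCl, 0.1 mM EDTA, 1 mM DTT. Compound at 10 μM final (1% DMSO) preincubated 30 min at 30°C. Ac-PVYtQA-ACC (P6) substrate added to 160 μM final. Fluorescence (ex 380/em 460 nm) followed 1 h at 30°C. Hit defined as ≥50% drop in initial velocity versus uninhibited control.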

Experiment [2] deals with Granzyme B (Homo sapiens) (UniProt P10144). The experiment is described as follows: Inhibition of granzyme B-mediated aggregation at 30 uM after 30 mins by spectrophotometry in absence of Triton X-100.
In experiment [3] the test system is T1, Capsid scaffolding protein (Human herpesvirus 8 type P (isolate GK18) (HHV-8) (Kaposi'ssarcoma-associated herpesvirus)), Q2HRB6 [M197D].
T1 sequence (whole entry): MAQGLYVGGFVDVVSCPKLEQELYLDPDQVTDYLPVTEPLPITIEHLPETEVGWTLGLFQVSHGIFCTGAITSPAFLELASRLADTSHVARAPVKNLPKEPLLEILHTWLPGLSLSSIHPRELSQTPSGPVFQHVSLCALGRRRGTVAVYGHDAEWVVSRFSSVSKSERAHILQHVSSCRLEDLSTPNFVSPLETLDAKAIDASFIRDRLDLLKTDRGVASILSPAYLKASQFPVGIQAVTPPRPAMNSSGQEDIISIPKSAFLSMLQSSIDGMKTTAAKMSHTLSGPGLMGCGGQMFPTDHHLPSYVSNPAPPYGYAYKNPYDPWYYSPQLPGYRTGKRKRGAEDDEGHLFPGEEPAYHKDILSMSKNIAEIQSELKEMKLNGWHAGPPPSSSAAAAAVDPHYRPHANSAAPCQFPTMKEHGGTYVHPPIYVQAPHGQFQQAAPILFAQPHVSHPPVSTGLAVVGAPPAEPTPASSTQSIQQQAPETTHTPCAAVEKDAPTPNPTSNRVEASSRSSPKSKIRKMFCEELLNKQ
Briefly: Inhibition of KSHV protease M197D mutant at 170 uM by 1H-15N-HSQC NMR. The following applies: Human gammaherpesvirus 8.

Experiment [4] concerns Human gammaherpesvirus 8. The experiment is described as follows: Activity at KSHV protease at 3 uM. Summed up:
(§1)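 Michaelis–Menten kinetics in 100 μl with 1 μM KSHV Pr in assay buffer. P6 substrate at 80, 40, 30, 20, 10, 6, 4 and 2 μM, crossed with inhibitor at 10, 7, 5, 3, 1 and 0 μM. Initial velocities converted at 2364 rfu per μM substrate. […] Mean ± s.d. (n=3).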

For experiment [5], the system named is Human gammaherpesvirus 8. Briefly: Ratio of Kcat to Km in KSHV protease at 10 uM. Summed up: as §1
Experiment [6] addresses Granzyme B (Homo sapiens) (UniProt P10144). Briefly: Inhibition of granzyme B-mediated aggregation at 30 uM after 30 mins by spectrophotometry in presence of Triton X-100.
For experiment [7], the system named is Human gammaherpesvirus 8. The experiment is described as follows: Activity at KSHV protease at 1 uM. Summed up: as §1
In experiment [8] the test system is Human gammaherpesvirus 8. The experiment is described as follows: Ratio of Kcat to Km in KSHV protease at 7 uM. Summed up:
as §1

A further experiment concerns Human betaherpesvirus 5. The experiment is described as follows: Inhibition of CMV protease at 10 uM by fluorogenic activity assay. Summed up: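 CMV protease, expressed from a provided plasmid, run in the KSHV Pr fluorogenic assay format with KSHV Pr buffer and reagents, including the P6 ACC hexapeptide substrate.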
Experiment [9] has as its system Human gammaherpesvirus 8. Briefly: Ratio of Kcat to Km in KSHV protease at 5 uM. Summed up: as §1
The subject of experiment [10] is Human gammaherpesvirus 8. The experiment is described as follows: Inhibition of KSHV protease dimerization at 30 uM by size exclusion chromatography.
The test system of experiment [11] is Human gammaherpesvirus 8. Briefly: Ratio of Kcat to Km for KSHV protease at 1 uM. Summed up:
as §1

For experiment [12], the system named is Human gammaherpesvirus 8. Briefly: Mixed inhibition of KSHV protease at 1 to 10 uM. Summed up:
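1 μM KSHV protease in pH 8 phosphate assay buffer with Ac-PVYtQA-ACC substrate at 80, 40, 30, 20, 10, 6, 4 and 2 μM, and inhibitor at 10, 7, 5, 3, 1 and 0 μM. Initial velocities were converted with 2364 rfu per μM substrate.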

The subject of experiment [13] is Human gammaherpesvirus 8. Briefly: Induction of KSHV protease Trp109 mutant dimerization disruption up to 30 uM by size exclusion chromatography. A general note: SEC sorts molecules by how far they enter the pores of the column.
Experiment [14] has as its system Human gammaherpesvirus 8. Briefly: Induction of KSHV protease dimerization disruption at 30 uM by size exclusion chromatography. Summed up: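 KSHV protease (S204G background) at 5 μM in 25 mM potassium phosphate pH 8, 150 mM KCl, 0.1 mM EDTA, 1 mM DTT, incubated with 30 μM compound for 30 min at 30°C (1% DMSO). Dimer and monomer were resolved by elution peaks. DMSO control.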

Experiment [15] relates to Human gammaherpesvirus 8. Briefly: Activity at KSHV protease at 7 uM. Summed up:
as §1

Experiment [16] deals with Human gammaherpesvirus 8. The experiment is described as follows: Ratio of Kcat to Km in KSHV protease at 3 uM. Summed up:
as §1

For experiment [17], the system named is Human gammaherpesvirus 8. Briefly: Activity at KSHV protease at 5 uM. Summed up: as §1
Experiment [18] concerns Human gammaherpesvirus 8. The experiment is described as follows: Activity at KSHV protease at 10 uM. Summed up: as §1
The nature of experiment [19]: Inhibition of KSHV protease by fluorogenic activity assay. The arrangement: species or system Human gammaherpesvirus 8.

The source made the active and inactive calls.

Chain of Granzyme B (Homo sapiens) (P10144 whole entry): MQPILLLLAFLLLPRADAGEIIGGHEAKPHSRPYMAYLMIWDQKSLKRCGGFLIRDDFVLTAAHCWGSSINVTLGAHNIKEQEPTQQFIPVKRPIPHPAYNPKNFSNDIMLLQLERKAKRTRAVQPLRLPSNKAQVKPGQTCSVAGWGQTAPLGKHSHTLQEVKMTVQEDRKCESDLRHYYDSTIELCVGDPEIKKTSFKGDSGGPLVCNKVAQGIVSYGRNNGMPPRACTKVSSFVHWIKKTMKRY

Consider `COC(=O)c1ccc(NC(=O)c2cccc(CC3CCCCC3)c2)c(Cc2ccccc2)c1`, for which, in the experiment on Human gammaherpesvirus 8 [1], the inhibition (in general, the change of the read-out against control, counted positive when it falls) came to 9.4%.
Take `O=C(O)c1ccc(NC(=O)c2cccc(CC3CCCCC3)n2)c(Cc2ccccc2)c1`: the inhibition entry in experiment [2] and in experiment [6] was “inactive” throughout. Also, the inhibition entry (in experiment [3]; with Human gammaherpesvirus 8 [10]; in the experiment on Human gammaherpesvirus 8 [12]) was “Active” in each case. Also, the Michaelis constant (Km) (commonly the substrate concentration at which the rate is half of its maximum) was found to be 16.5 µM in the experiment on Human gammaherpesvirus 8 [4]; 13.6 µM with Human gammaherpesvirus 8 [7]; 23.9 µM in the experiment with Human gammaherpesvirus 8 [15]; 21.2 µM in the experiment with Human gammaherpesvirus 8 [17]; 27.4 µM in the experiment on Human gammaherpesvirus 8 [18]. The kcat/Km (usually the turnover number divided by the Michaelis constant) in the experiment on Human gammaherpesvirus 8 [5] worked out at 153 M⁻¹ s⁻¹; with Human gammaherpesvirus 8 [8], 280 M⁻¹ s⁻¹; in the experiment on Human gammaherpesvirus 8 [9] it was 398 M⁻¹ s⁻¹; with Human gammaherpesvirus 8 [11] it was 997 M⁻¹ s⁻¹; in the experiment with Human gammaherpesvirus 8 [16], 673 M⁻¹ s⁻¹. The figures for the inhibition with Human betaherpesvirus 5 and in the experiment on Human gammaherpesvirus 8 [1] were 92% and 82.7%, respectively. The outcome with Human gammaherpesvirus 8 [13] was inactive. Moreover, the result with Human gammaherpesvirus 8 [14] was Active.
The compound `O=C(O)c1ccc(NC(=O)c2cncc(CC3CCCCC3)c2)c(Cc2ccccc2)c1` showed an inhibition with Human gammaherpesvirus 8 [1] of 7.9%.
Same read-out and setting: then `O=C(O)c1ccc(NC(=O)c2ccc(CC3CCCCC3)nc2)c(Cc2ccccc2)c1`, with 10%; and `O=C(O)c1ccc(NC(=O)c2ccc(CC3CCCCC3)cc2)c(Cc2ccccc2)c1`, with 24%.
In turn, `O=C(O)c1ccc(NC(=O)c2ccccc2CC2CCCCC2)c(Cc2ccccc2)c1` gave an inhibition with Human gammaherpesvirus 8 [1] of 14.8%.
For the compound `Oc1c(Cl)cc(Cl)c(Cl)c1Cc1c(O)c(Cl)cc(Cl)c1Cl`, the inhibition entry in experiment [2] was “Active”. For the same compound, the inhibition entry in experiment [6] is “inactive”.
As to `O=C(O)c1ccc(NC(=O)c2cccc(CC3CCCCC3)c2)c(Cc2ccccc2)c1`, in experiment [19], inhibition was half-maximal at 8.8 µM (IC50). Besides, the inhibition with Human gammaherpesvirus 8 [1] is 56.6%.
Regarding `COc1ccc(C(=O)Nc2ccc(C(=O)O)cc2Cc2ccccc2)cc1CC1CCCCC1`, in [19], the midpoint of inhibition, the IC50, lay at 16.4 µM. The same compound gave an inhibition in the experiment with Human gammaherpesvirus 8 [1] of 51.1%.
